From PubChem
Cl transport mod: KCC2 (human) Cl- transport modulation; KCC2 cells, thallium flux FluoZin-2 fluorescence; B-score of Tl+ flux slope (higher = more flux/activation; lower = inhibition) at 10 µM; actives 2.2% (n = 190,000);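 active means thallium flux slope and its plate-corrected score both differing from the plate sample mean at a set confidence after two filtering rounds, in either direction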;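 further: slope of fluorescence scaled to starting intensity during 10 to 20 s after thallium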
Target sequence (Q9H2X9 whole entry, looked up): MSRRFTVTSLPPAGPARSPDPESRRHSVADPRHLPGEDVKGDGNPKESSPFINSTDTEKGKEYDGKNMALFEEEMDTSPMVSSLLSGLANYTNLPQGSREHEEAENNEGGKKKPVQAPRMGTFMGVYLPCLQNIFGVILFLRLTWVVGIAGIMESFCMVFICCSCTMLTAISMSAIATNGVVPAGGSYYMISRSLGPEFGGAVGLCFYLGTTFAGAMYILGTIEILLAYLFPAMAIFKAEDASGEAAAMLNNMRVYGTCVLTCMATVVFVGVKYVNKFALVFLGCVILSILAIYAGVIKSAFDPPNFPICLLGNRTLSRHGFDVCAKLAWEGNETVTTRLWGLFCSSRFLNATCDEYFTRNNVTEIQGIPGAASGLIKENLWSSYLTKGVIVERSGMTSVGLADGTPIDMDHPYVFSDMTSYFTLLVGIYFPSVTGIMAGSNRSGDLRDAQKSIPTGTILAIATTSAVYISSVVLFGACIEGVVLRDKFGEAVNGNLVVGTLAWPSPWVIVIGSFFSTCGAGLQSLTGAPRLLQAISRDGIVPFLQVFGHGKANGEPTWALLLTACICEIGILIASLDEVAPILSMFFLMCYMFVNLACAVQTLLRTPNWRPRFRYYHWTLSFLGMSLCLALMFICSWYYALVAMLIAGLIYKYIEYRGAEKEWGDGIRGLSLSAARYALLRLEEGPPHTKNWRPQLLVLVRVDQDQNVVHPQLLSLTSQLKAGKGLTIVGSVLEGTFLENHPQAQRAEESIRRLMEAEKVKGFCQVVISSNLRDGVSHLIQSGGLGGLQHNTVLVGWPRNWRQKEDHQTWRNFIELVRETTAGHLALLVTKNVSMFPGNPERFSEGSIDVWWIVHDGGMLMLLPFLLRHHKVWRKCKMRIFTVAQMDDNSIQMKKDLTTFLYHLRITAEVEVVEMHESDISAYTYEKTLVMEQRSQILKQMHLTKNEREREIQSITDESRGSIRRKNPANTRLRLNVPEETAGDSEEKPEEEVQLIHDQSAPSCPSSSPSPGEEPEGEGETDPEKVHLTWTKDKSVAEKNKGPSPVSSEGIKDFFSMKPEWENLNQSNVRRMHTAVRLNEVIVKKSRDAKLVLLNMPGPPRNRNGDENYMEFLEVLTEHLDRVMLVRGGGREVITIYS
KCNQ1 pot: potentiates or activates the human KCNQ1 potassium channel; AID 2648; B-score at 10 µM; actives 0.35% (n = 310,000); CHO-K1 KCNQ1, thallium flux FluxOR fluorescence; active compounds read high;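 active means fluorescence ratio B-score, a plate-corrected score, at least three library SD, with initial intensity B-score within 5 SD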
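System: CHO-K1 cells stably expressing KCNQ1 / Medium: assay buffer for compound exposure, DMSO matched across wells / Reagent: thallium- and potassium-containing depolarizing buffer / Compound: one concentration, matched DMSO / Incubation: 20 min compound pretreatment at room temperature / Measured by: kinetic FluxOR fluorescence, 10 s baseline plus 110 s post-stimulus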
KCNK3 block: human KCNK3 channel inhibition, primary screen. B-score at 10 µM. AID 602410. O14649. CHO-KCNK3 thallium flux, FluxOR fluorescence; active compounds read low. actives 0.84% (n = 340,000);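 active means B-score under library mean minus 4 SD, starting fluorescence ratio at most library mean plus 5 SD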;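 further: more negative B-score means stronger inhibition of thallium flux through KCNK3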
KCNQ1 block: blocks the human KCNQ1 potassium channel; P51787; CHO-K1 KCNQ1, FluxOR thallium flux fluorescence; active compounds read high; B-score at 10 µM; actives 1.3% (n = 310,000); AID 2642;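 active means compounds whose thallium flux B-score, printed positive for inhibition, exceeds three library SD while starting fluorescence stays within three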;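 further: channel opened by potassium depolarization with thallium stimulus after 20 min compound exposure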
hERG protect: compounds protecting human hERG from proarrhythmic drug block; AID 1511; activation (rescue from dofetilide block), less the hit threshold, % at 10 µM; CHO-hERG, FluxOR thallium flux, dofetilide IC70 present; Q12809; actives 0.51% (n = 310,000);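 active means activation above the mean of controls blocked by dofetilide plus 5 SD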;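 further: thallium influx through hERG after potassium depolarization seen as dye fluorescence rise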
KCNK9 block: human KCNK9 channel inhibition. HEK293 KCNK9, FluxOR thallium flux fluorescence; active compounds read low. Q9NPC2. B-score at 10 µM. actives 1.2% (n = 310,000);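 active means ratio B-score over 3 SD below the library mean, with starting fluorescence within 5 SD of its mean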;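 further: negative B-score means less thallium flux so channel inhibition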
KCC2 sec1: confirmation of human KCC2 transport modulators. HEK293-KCC2, thallium flux, FluoZin2 fluorescence; active compounds read high. normalised thallium flux (F/F0 slope) at 10 µM. actives 15% (n = 3,700). AID 1713. shares compounds with Cl transport mod;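 active means thallium flux slope above the same plate's solvent-only control mean plus 3 SD; inconclusive means the two replicate wells disagree; inactive means no significant difference from solvent-only control wells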
KCC2 bumet counter: thallium flux despite bumetanide block in KCC2 cells, secondary assay 3; shares compounds with Cl transport mod; actives 49% (n = 3,700); HEK293-KCC2 + bumetanide/ouabain, thallium flux FluoZin2; active compounds read high; normalized thallium flux at 10 µM;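 active means thallium entry rate above the same plate's blocked-transporter control wells by more than 3 SD; inconclusive means the two repeat wells disagree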;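 further: raw slope of fluorescence over initial fluorescence between 10 and 20 s after thallium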
KCC2 sec2: KCC2 (human) modulation, second secondary assay; normalized thallium flux at 10 µM; actives 23% (n = 3,700); shares compounds with Cl transport mod; HEK293-KCC2, thallium flux FluoZin2 fluorescence; actives lie on both sides; F/F0 rise rate, 10–20 s post-thallium;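 active means thallium flux slope more than 3 SD above or below the plate's solvent-only control mean, mostly below; inconclusive means the two repeat wells disagreed; inactive means no significant shift from solvent-only controls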;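 further: raw slope with 0.1% DMSO as baseline and bumetanide as block control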
HEK293 Tl flux: parental HEK flux effect, counter-screen. HEK293 parental cells, thallium flux FluoZin2, ouabain; baseline-ratio fluorescence slope, 10–20 s after thallium. shares compounds with Cl transport mod. AID 1716. thallium flux rate (normalised fluorescence) at 10 µM. actives 46% (n = 3,700);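 active means thallium flux rate significantly above the same plate's solvent-only control wells, beyond their mean plus 3 SD; inconclusive means the two replicate wells gave conflicting results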
KCC2 retest ouab: modulates human KCC2 on retest with ouabain; raw Tl+ flux slope (below DMSO = inhibition, above = activation) at 10 µM; HEK293-KCC2, thallium flux FluoZin2 fluorescence; bidirectional: low = inhibitor, high = activator; shares compounds with Cl transport mod; actives 48% (n = 3,700); AID 1717;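 active means thallium flux slope beyond 3 SD from same-plate DMSO control mean in most replicates, usually higher, sometimes lower; inconclusive means repeat tests gave conflicting results; inactive means no significant difference from controls in most replicates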;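 further: slope of initial-normalized fluorescence between seconds 10 and 20 after thallium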
HEK counter2: counter-screen for KCC2 modulators: effect in parental HEK293 cells. shares compounds with Cl transport mod. thallium flux FluoZin-2 fluorescence slope. thallium flux slope at 10 µM. actives 33% (n = 3,700). AID 1718;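 active means thallium flux slope above the same plate's solvent-control mean plus 3 SD in both duplicate wells; inconclusive means duplicate wells that disagreed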;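 further: run without ouabain in cells lacking the KCC2 cotransporter; slope of fluorescence scaled to its starting value between 10 and 20 s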
* = called active by the depositor; i = inactive; ? = inconclusive; . = no result shown. Shown are actives, neighbours in structure and some others; about 4.1% of the full set was active somewhere.

SMILES	Cl transport mod	KCNQ1 pot	KCNK3 block	KCNQ1 block	hERG protect	KCNK9 block	KCC2 sec1	KCC2 bumet counter	KCC2 sec2	HEK293 Tl flux	KCC2 retest ouab	HEK counter2
CCC(=O)c1ccc(OCc2cn(CC(=O)c3ccc(O)cc3)nn2)cc1	.	.	i	.	.	.	.	.	.	.	.	.
O=C(CCc1nc(-c2ccc(Cl)cc2)no1)NCc1ccccc1CN1CCOCC1	.	.	i	.	.	.	.	.	.	.	.	.
CCCCNC(=S)NNC(=O)c1cc(C2CC2)nc2ccccc12	.	i	i	i	-13	i	.	.	.	.	.	.
C/C(=N\NC(=S)Nc1cc(S(=O)(=O)N2CCOCC2)ccc1Cl)c1ccc(N2CCOCC2)cc1	1.4	i	i	i	-13	i	.	.	.	.	.	.
CCOP(=O)(c1ccccc1)c1nc(-c2ccc(F)cc2)oc1N1CCCCC1 (stereo not drawn)	-2.9*	i	i	i	-13	i	0.01	0.005	0.034	?	?	0.01
O=C(NC(=S)Nc1ccc(S(=O)(=O)N2CCCCC2)cc1)c1cccs1	2.6	i	i	i	-12	i	.	.	.	.	.	.
COc1cc(OC)cc(C(=O)N[C@H](C(=O)OCC(=O)N2CCN(S(=O)(=O)c3ccc(C)cc3)CC2)C(C)C)c1	.	.	i	.	.	.	.	.	.	.	.	.
CCN(CCCNC(=O)CN(C)S(=O)(=O)c1cccc2nsnc12)c1ccccc1	.	i	i	i	-10	i	0.0059	0.0043	?	0.0074	0.016	0.0097
CC(C)C(=O)N1CCN(c2ccccc2NC(=S)NC(=O)c2cccs2)CC1	2.8	i	i	i	-5	i	0.0063	0.0086*	0.028	0.0091*	0.019	?
CCOc1ccc(OCc2ccc(C(=O)N/N=C(\C)c3ccccn3)cc2)cc1	9*	i	i	i	-13	i	0.011	0.024*	0.031	0.029*	0.03*	?
CC(C)(C)C(=O)NC(=S)N1CCCC1	0.47	i	i	i	-7	i	.	.	.	.	.	.
CCCCC(=O)OCC(=O)N1N=C(c2c[nH]c3ccccc23)C(O)C1c1ccc(OC)cc1 (stereo not drawn)	.	i	i	i	-5	i	.	.	.	.	.	.
COc1cc(C(=S)N2CCCC2)cc(OC)c1O	-3.6*	i	i	i	-6	i	0.0099	0.0059	0.036	0.0072	0.023	0.0099
Cn1c(SCC(=O)NCCc2ccccc2)ncc(C(=O)Nc2ccc(F)cc2)c1=O	.	i	i	i	-12	i	.	.	.	.	.	.
O=C(Nc1cccc(Cl)c1)Nc1cnccn1	.	i	i	i	-3	i	.	.	.	.	.	.
O=C(OCc1cc(=O)n2ccsc2n1)c1ccc(OC(F)F)cc1	.	.	i	.	.	.	.	.	.	.	.	.
O=S(=O)(NCc1csc(-c2cccs2)n1)c1cccs1	-4.1	i	i	i	-11	i	.	.	.	.	.	.
Cc1ccc(NC(=S)NC(NC(=O)c2ccco2)C(Cl)(Cl)Cl)cc1 (stereo not drawn)	8.2*	i	i	i	-11	i	0.0074	0.0043	0.029	0.0079	0.018	0.011
COc1cc(OC)c(OC)cc1/C=C/c1cc(C(F)(F)F)[nH]c(=O)n1	-4.7*	i	i	i	-4	i	?	-0.0019*	?	0.003*	0.012*	0.005*
N#CC1(Nc2cccc(Cl)c2)CCCC1	.	.	i	.	.	.	.	.	.	.	.	.
O=C(NCCCc1ccccc1)c1cc([N+](=O)[O-])ccc1Cl	-7.5*	i	i	i	-9	i	?	0.0045	0.02*	?	0.012*	0.0098
CC(NC(=O)c1ccc(S(=O)(=O)NCc2ccco2)cc1)c1ccc(F)cc1 (stereo not drawn)	.	.	i	.	.	.	.	.	.	.	.	.
CCOC(=O)c1ccc(NC(=O)CSc2nc(C)cc(=O)[nH]2)cc1	.	i	i	i	-5	i	0.0066	0.0043	0.032	0.0068	0.018	0.0092
COc1cc(Br)ccc1C1CC(=O)C(C)C(c2ccc(Br)cc2OC)N1 (stereo not drawn)	.	i	i	i	-3	i	.	.	.	.	.	.
Cc1cc(CN(C)C(=O)c2cc(COc3ccc(F)cc3Cl)on2)n[nH]1	-4.7*	i	i	i	-10	i	0.0061*	?	?	0.0083	0.024	0.011
SMILES	Cl transport mod	KCNQ1 pot	KCNK3 block	KCNQ1 block	hERG protect	KCNK9 block	KCC2 sec1	KCC2 bumet counter	KCC2 sec2	HEK293 Tl flux	KCC2 retest ouab	HEK counter2
CC(=O)N1N=C(c2ccc(NS(=O)(=O)c3ccccc3)cc2)CC1c1ccco1 (stereo not drawn)	.	.	i	.	.	.	.	.	.	.	.	.
CCN(c1cccc(C)c1)S(=O)(=O)c1cccc2nsnc12	3.9*	i	i	i	-16	i	0.0058	?	0.027*	0.0059*	0.015*	0.009*
COc1ccc(CCNC(=O)c2ccc3c(c2)N(Cc2ccc(F)cc2)CCS3)c(OC)c1	.	i	i	i	-9	i	.	.	.	.	.	.
COC(=O)c1ccccc1NC(=O)CSc1ccc(C)cc1	-4.3*	i	i	i	-14	i	0.0083	?	0.033	0.0063	0.02	0.01
O=C(COC(=O)c1cc(S(=O)(=O)N2CCOCC2)ccc1O)NCC1CCCO1 (stereo not drawn)	.	i	i	i	-4	i	0.011	0.0075	0.033	0.008	0.023	0.011
CCC1CCCCN1C(=O)c1cc(COc2ccc(-n3cncn3)cc2)on1 (stereo not drawn)	.	i	i	i	-7	i	.	.	.	.	.	.
O=C(COC(=O)/C=C/c1ccc(F)cc1)Nc1nnc(-c2ccccc2)o1	.	.	i	.	.	.	.	.	.	.	.	.
O=C(O)c1cc([N+](=O)[O-])ccc1N1CCC(Cc2ccccc2)CC1	-4.6*	i	i	i	-8	i	0.0081	?	?	0.0079	0.015*	0.011
